Test results reported in ChEMBL document CHEMBL3352181, “Novel phenyl and pyridyl substituted derivatives of isoindolines: Synthesis, antitumor activity and DNA binding features” (Eur J Med Chem, 2014).
pIC50: −log10 of the molar value. Calls of active or inactive are those of the source. The calls are words filed in the database; no cut-off is given here.

Key:
HepG2 [1] = assay: Induction of cell cycle arrest on human HepG2 cells assessed as accumulation at G1 phase at 20 uM after 24 hrs by propidium iodide staining based flow cytometry (reference value: 66.5 +/- 1.4%); assay type: functional
Hep G2 (human) [2] = assay: Induction of apoptosis in human HepG2 cells assessed as induction of apoptotic bodies at 50 uM after 24 hrs by Annexin V-Fluos staining based fluorescent microscopy
MCF7 = assay: Antiproliferative activity against human MCF7 cells assessed as inhibition of cell proliferation after 72 hrs by MTT assay; assay type: functional, cell-based
How it was run: (§1)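 Cells grown as monolayers in DMEM with 10% FBS, 2 mM L-glutamine, penicillin/streptomycin, 37 °C, 5% CO2. Seeded at 5000/well on day 0. Compounds added after 24 h as five serial dilutions (0,01 to 100 µM), DMSO ≤0.1%, then 72 h. MTT read-out converted to percentage growth. IC50 by linear regression; quadruplicates in three experiments.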

[3] = (§2) Antiproliferative activity against human SW620 cells assessed as inhibition of cell proliferation after 72 hrs by MTT assay; assay type: functional, cell-based, SW-620; details: Homo sapiens, SW-620, 72 h; how it was run: as §1
SW-620 = assay: as §2; assay type: functional, cell-based; how it was run: as §1
HepG2 [4] = assay: Induction of cell cycle arrest on human HepG2 cells assessed as accumulation at subG1 phase at 20 uM after 24 hrs by propidium iodide staining based flow cytometry (reference value: 2.9 +/- 1.1%); assay type: functional
How it was run: (§3)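 HepG2 or SW620 cells were seeded at 25000 per well. After 24 h they were treated, then harvested 24 or 48 h later. Attached cells were trypsinized, pooled with floating cells, PBS-washed and fixed in 70% ethanol. Cells were stained with PI 1 µg/mL plus RNase A 0.2 µg/mL, and 10 000 events were acquired by flow cytometry. Phase percentages come from DNA histograms, in duplicate, with ANOVA at p < 0.05.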

HepG2 [5] = assay: Antiproliferative activity against human HepG2 cells assessed as inhibition of cell proliferation after 72 hrs by MTT assay; assay type: functional, cell-based; how it was run: as §1
HepG2 [6] = assay: Induction of cell cycle arrest on human HepG2 cells assessed as accumulation at subG1 phase at 20 uM after 48 hrs by propidium iodide staining based flow cytometry (reference value: 1.7 +/- 0.5%); assay type: functional; how it was run: as §3
HepG2 [7] = assay: Induction of cell cycle arrest on human HepG2 cells assessed as accumulation at subG1 phase at 50 uM after 48 hrs by propidium iodide staining based flow cytometry (reference value: 1.7 +/- 0.5%); assay type: functional; how it was run: as §3
HepG2 [8] = assay: Induction of cell cycle arrest on human HepG2 cells assessed as accumulation at G2/M phase at 50 uM after 24 hrs by propidium iodide staining based flow cytometry (reference value: 16.5 +/- 1.6%); assay type: functional
HepG2 [9] = assay: Induction of cell cycle arrest on human HepG2 cells assessed as accumulation at S phase at 20 uM after 48 hrs by propidium iodide staining based flow cytometry (reference value: 9.3 +/- 13.2%); assay type: functional; how it was run: as §3
HepG2 [10] = assay: Induction of cell cycle arrest on human HepG2 cells assessed as accumulation at G1 phase at 50 uM after 48 hrs by propidium iodide staining based flow cytometry (reference value: 62.7 +/- 0.5%); assay type: functional
HepG2 [11] = assay: Induction of cell cycle arrest on human HepG2 cells assessed as accumulation at S phase at 20 uM after 24 hrs by propidium iodide staining based flow cytometry (reference value: 17.0 +/- 2.9%); assay type: functional
HepG2 [12] = assay: Induction of cell cycle arrest on human HepG2 cells assessed as accumulation at G1 phase at 50 uM after 24 hrs by propidium iodide staining based flow cytometry (reference value: 66.5 +/- 1.4%); assay type: functional
HepG2 [13] = assay: Induction of cell cycle arrest on human HepG2 cells assessed as accumulation at G2/M phase at 20 uM after 24 hrs by propidium iodide staining based flow cytometry (reference value: 16.5 +/- 1.6%); assay type: functional
HepG2 [14] = assay: Induction of cell cycle arrest on human HepG2 cells assessed as accumulation at S phase at 50 uM after 24 hrs by propidium iodide staining based flow cytometry (reference value: 17.0 +/- 2.9%); assay type: functional; how it was run: as §3
HepG2 [15] = assay: Induction of cell cycle arrest on human HepG2 cells assessed as accumulation at G2/M phase at 50 uM after 48 hrs by propidium iodide staining based flow cytometry (reference value: 28.0 +/- 13.8%); assay type: functional
HepG2 [16] = assay: Induction of cell cycle arrest on human HepG2 cells assessed as accumulation at S phase at 50 uM after 48 hrs by propidium iodide staining based flow cytometry (reference value: 9.3 +/- 13.2%); assay type: functional; how it was run: as §3
HeLa = assay: Antiproliferative activity against human HeLa cells assessed as inhibition of cell proliferation after 72 hrs by MTT assay; assay type: functional, cell-based; how it was run: as §1
HepG2 [17] = assay: Induction of cell cycle arrest on human HepG2 cells assessed as accumulation at subG1 phase at 50 uM after 24 hrs by propidium iodide staining based flow cytometry (reference value: 2.9 +/- 1.1%); assay type: functional; how it was run: as §3
Hep G2 (human) [18] = assay: Induction of apoptosis in human HepG2 cells assessed as induction of cytoplasmic shrinkage at 50 uM after 24 hrs by Annexin V-Fluos staining based fluorescent microscopy
HepG2 [19] = assay: Induction of cell cycle arrest on human HepG2 cells assessed as accumulation at G1 phase at 20 uM after 48 hrs by propidium iodide staining based flow cytometry (reference value: 62.7 +/- 0.5%); assay type: functional
HepG2 [20] = assay: Induction of cell cycle arrest on human HepG2 cells assessed as accumulation at G2/M phase at 20 uM after 48 hrs by propidium iodide staining based flow cytometry (reference value: 28.0 +/- 13.8%); assay type: functional
BJ = assay: Antiproliferative activity against human BJ cells assessed as inhibition of cell proliferation after 72 hrs by MTT assay; assay type: cell-based; details: 72 h; how it was run: as §1

N#Cc1ccc(/N=C2\c3ccccc3CN2c2ccc(C#N)cn2)nc1
Activity (HepG2 [1]): 58.1%
Activity (Hep G2 (human) [2]): inactive
inhibition (MCF7): Dose-dependent effect
pIC50 (MCF7; Homo sapiens, MCF7, 72 h): 4.15
pIC50 [3]: < 4.00
inhibition (SW-620): Dose-dependent effect
Activity (HepG2 [4]): 6.6%
inhibition (HepG2 [5]): Dose-dependent effect
pIC50 (HepG2 [5]; HepG2, 72 h): 5.03
Activity (HepG2 [6]): 5.7%
Activity (HepG2 [7]): 8.4%
Activity (HepG2 [8]): 16.2%
Activity (HepG2 [9]): 19.5%
Activity (HepG2 [10]): 61.2%
Activity (HepG2 [11]): 21.5%
Activity (HepG2 [12]): 57.4%
Activity (HepG2 [13]): 20.4%
Activity (HepG2 [14]): 26.4%
Activity (HepG2 [15]): 20.3%
Activity (HepG2 [16]): 18.5%
inhibition (HeLa): Dose-dependent effect
pIC50 (HeLa; Homo sapiens, HeLa, 72 h): 5.06
Activity (HepG2 [17]): 6.7%
Activity (Hep G2 (human) [18]): inactive
Activity (HepG2 [19]): 61%
Activity (HepG2 [20]): 19.5%
pIC50 (BJ; Homo sapiens, BJ): 4.20
inhibition (INH) (BJ; human, bj): Dose-dependent effect
